Assay results as given in ChEMBL document CHEMBL3045604, “Phytotoxicity of sarmentine isolated from long pepper (Piper longum) fruit” (J Agric Food Chem, 2010).
Active and inactive are the calls of the source. The calls are words filed in the database; no cut-off is given here.

Legend:
Echinochloa crus-galli [1] = assay: (§1) Phytotoxicity against Echinochloa crus-galli (barnyard grass) assessed as mortality measured after 3 days at 5 mg/ml by foliar spraying; assay type: functional; details: for mortality at 5000 µg/mL: 72 h
How it was run: (§2)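 Whole plants sprayed on the foliage with freshly prepared test solution at 5 mg/mL. Spray volume was matched to foliar surface area, roughly 1 to 3 mL per pot. One or two pots were treated per species, depending on foliar area and plant availability.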

Oryza sativa = assay: Herbicidal activity against Oryza sativa (rice) (M-104) Oryza sativa L assessed as mortality measured after 3 days at 5 mg/ml by foliar spraying; assay type: organism-based; details: in vivo, other, 72 h; how it was run: as §2
Rumex crispus = assay: Phytotoxicity against curly dock Rumex crispus assessed as mortality measured after 3 days at 5 mg/ml by foliar spraying; assay type: functional; details: 72 h; how it was run: as §2
Solanum nigrum = assay: Phytotoxicity against Solanum nigrum (black nightshade) assessed as mortality measured after 3 days at 5 mg/ml by foliar spraying; assay type: functional; details: 72 h; how it was run: as §2
Mutarda arvensis = assay: Phytotoxicity against wild mustard Sinapis arvensis assessed as mortality measured after 3 days at 5 mg/ml by foliar spraying; assay type: functional; details: 72 h; how it was run: as §2
Poa annua = assay: Phytotoxicity against annual bluegrass Poa annua assessed as mortality measured after 3 days at 5 mg/ml by foliar spraying; assay type: functional; details: 72 h; how it was run: as §2
Chenopodium album = assay: Phytotoxicity against Chenopodium album assessed as mortality measured after 3 days at 5 mg/ml by foliar spraying; assay type: functional; details: 72 h; how it was run: as §2
Taraxacum officinale = assay: Phytotoxicity against dandelion Taraxacum officinale (dandelion) assessed as mortality measured after 3 days at 5 mg/ml by foliar spraying; assay type: functional; details: 72 h; how it was run: as §2
Leptochloa = assay: Phytotoxicity against Leptochloa fascicularis (sprangletop) assessed as mortality measured after 3 days at 5 mg/ml by foliar spraying; assay type: functional; details: 72 h; how it was run: as §2
Cyperus difformis = assay: Phytotoxicity against sedge Cyperus difformis assessed as mortality measured after 3 days at 5 mg/ml by foliar spraying; assay type: functional; details: 72 h; how it was run: as §2
Erigeron canadensis = assay: Phytotoxicity against Conyza canadensis (horseweed)assessed as mortality measured after 3 days at 5 mg/ml by foliar spraying; assay type: functional; details: 72 h; how it was run: as §2
Digitaria sanguinalis = assay: Phytotoxicity against Digitaria sanguinalis (hairy crabgrass) assessed as mortality measured after 3 days at 5 mg/ml by foliar spraying; assay type: functional; details: 72 h; how it was run: as §2
Convolvulus arvensis = assay: Phytotoxicity against Convolvulus arvensis assessed as mortality measured after 3 days at 5 mg/ml by foliar spraying; assay type: functional; details: 72 h; how it was run: as §2
Echinochloa crus-galli [2] = assay: as §1; assay type: functional; details: 72 h; how it was run: as §2
Amaranthus retroflexus = assay: Phytotoxicity against Amaranthus retroflexus assessed as mortality measured after 3 days at 5 mg/ml by foliar spraying; assay type: functional; details: 72 h; how it was run: as §2

CCCCCCC/C=C/C(=O)N1CCCCC1
mortality at 5000 µg/mL (Echinochloa crus-galli [1]): 80%

CCCCCCC/C=C/C(=O)N1CCCCCC1
mortality at 5000 µg/mL (Echinochloa crus-galli [1]): 80%

O=C(/C=C/c1ccccc1)N1CCCCC1
mortality at 5000 µg/mL (Echinochloa crus-galli [1]): 40%

CCCCC/C=C\C=C\C(=O)N1CCCCC1 [(2E,4Z-DECADIENOYL)PIPERIDINE]
mortality at 5000 µg/mL (Echinochloa crus-galli [1]): 80%

NC1CCCC1
mortality (Echinochloa crus-galli [1]): inactive

CCCCCCCCCC(=O)N1CCCC1 [N-(DECANOYL)PYRROLIDINE]
mortality at 5000 µg/mL (Echinochloa crus-galli [1]): 80%

CCCCCCCCCC(=O)N1CCCCCC1 [N-(DECANOYL)HEXAMETHYLENEIMINE]
mortality at 5000 µg/mL (Echinochloa crus-galli [1]): 80%

CCCCC/C=C/C=C/C(=O)N1CCCC1 [SARMENTINE]
mortality at 5000 µg/mL (Echinochloa crus-galli [1]): 80%
mortality (Oryza sativa): Not Active
mortality at 5000 µg/mL (Rumex crispus): 80%
mortality at 5000 µg/mL (Solanum nigrum): 80%
mortality at 5000 µg/mL (Mutarda arvensis): 80%
mortality at 5000 µg/mL (Poa annua): 80%
mortality at 5000 µg/mL (Chenopodium album): 80%
mortality at 5000 µg/mL (Taraxacum officinale): 80%
mortality at 5000 µg/mL (Leptochloa): 80%
mortality at 5000 µg/mL (Cyperus difformis): 20%
mortality at 5000 µg/mL (Erigeron canadensis): < 20%
mortality at 5000 µg/mL (Digitaria sanguinalis): 80%
mortality at 5000 µg/mL (Convolvulus arvensis): 80%
mortality at 5000 µg/mL (Echinochloa crus-galli [2]): 80%
mortality at 5000 µg/mL (Amaranthus retroflexus): 80%

C1CCCNCC1
mortality (Echinochloa crus-galli [1]): inactive

CCCCC/C=C\C=C\C(=O)N1CCCC1 [(2E,4Z-DECADIENOYL)PYRROLIDINE]
mortality at 5000 µg/mL (Echinochloa crus-galli [1]): 80%

O=C(/C=C/c1ccccc1)N1CCCCCC1
mortality at 5000 µg/mL (Echinochloa crus-galli [1]): < 20%

O=C(O)/C=C/c1ccccc1 [CINNAMIC ACID]
mortality at 5000 µg/mL (Echinochloa crus-galli [1]): 60%

CCCCCCCCCC(=O)N1CCCCC1 [N-(DECANOYL)PIPERIDINE]
mortality at 5000 µg/mL (Echinochloa crus-galli [1]): 80%

C1CCNCC1
mortality (Echinochloa crus-galli [1]): inactive

CCCCC/C=C\C=C\C(=O)N1CCCCCC1 [(2E,4Z-DECADIENOYL)HEXAMETHLENEIMINE]
mortality at 5000 µg/mL (Echinochloa crus-galli [1]): 80%

CCCCCCCCCC(=O)O [DECANOIC ACID]
mortality at 5000 µg/mL (Echinochloa crus-galli [1]): 80%

CCCCC/C=C\C=C\C(=O)NC1CCCC1
mortality at 5000 µg/mL (Echinochloa crus-galli [1]): < 20%

CCCCCCC/C=C/C(=O)O [2E-DECENOIC ACID]
mortality at 5000 µg/mL (Echinochloa crus-galli [1]): 80%

O=C(/C=C/c1ccccc1)NC1CCCC1
mortality at 5000 µg/mL (Echinochloa crus-galli [1]): < 20%

CCCCCCC/C=C/C(=O)NC1CCCC1
mortality at 5000 µg/mL (Echinochloa crus-galli [1]): < 20%

C1CCNC1
mortality (Echinochloa crus-galli [1]): inactive

CCCCC/C=C\C=C\C(=O)OCC
mortality at 5000 µg/mL (Echinochloa crus-galli [1]): < 20%

CCCCCCC/C=C/C(=O)N1CCCC1
mortality at 5000 µg/mL (Echinochloa crus-galli [1]): 80%

CCCCCCCCCC(=O)NC1CCCC1 [N-CYCLOPENTYLDECANAMIDE]
mortality at 5000 µg/mL (Echinochloa crus-galli [1]): < 20%

O=C(/C=C/c1ccccc1)N1CCCC1
mortality at 5000 µg/mL (Echinochloa crus-galli [1]): 80%
